From PubChem BioAssay
bIAP activator: increases bovine intestinal alkaline phosphatase activity. AID 1016. actives 0.17% (n = 200,000). activation factor at 20 µM. purified bovine IAP, CDP-star luminescence, 30 min; hits give high values; fold of DMSO-control signal, blank-subtracted;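 active means activation factor of 2 or more at 20 µM, a signal rise over negative controls twice the positive control's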
mIAP act: mouse IAP activation; muIAP, CDP-Star luminescence, 30 min; hits give high values; 1 = vehicle-only enzyme signal, 0 = enzyme-free wells; activation factor at 10 µM; actives 0.24% (n = 330,000);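 active means activation factor of at least 2 at 20 µM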
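Assay system: mouse IAP enzyme; reagent: chemiluminescent substrate CDP-Star; dosing: test compounds delivered from DMSO solution; schedule: 30 min at room temperature; measured by: luminescence from enzymatic CDP-Star hydrolysis; controls: DMSO-only wells and no-enzyme negative control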
mIAP inh: blocks mouse intestinal alkaline phosphatase | purified mouse IAP, CDP-Star luminescence, 30 min | inhibition, % at 10 µM | actives 0.2% (n = 330,000) | AID 2806;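 active means inhibition of at least 40% at 10 µM in the primary screen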;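 further: plate controls were DMSO with enzyme for no effect and no enzyme wells for full effect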
bIAP inh: intestinal alkaline phosphatase (bovine) inhibition | inhibition, % at 20 µM | AID 1019 | 190,000 tested, under 10 active | purified bovine IAP, CDP-star luminescence, 30 min;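 active means over 50% inhibition of intestinal alkaline phosphatase at 20 µM in the single-dose screen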
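Assay system – bovine IAP enzyme · Quantity – bovine IAP at 1/65,000,000 final dilution · Detection – CDP-star luminescence signal · Times – 30 min reaction at room temperature · Also added – CDP-star substrate at 30 µM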
hIAP inh: blocks human intestinal alkaline phosphatase; P09923; purified IAP, CDP-Star luminescence, 30 min; inhibition, % at 10 µM; actives 0.12% (n = 330,000);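 active means inhibition reaching a set limit with compound at 10 µM in the primary screen, cut at about 35% in these data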;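 further: plate controls were DMSO wells with enzyme for no effect and no-enzyme buffer wells for full effect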
hIAP act: human IAP activation. activation factor at 10 µM. P09923. actives 0.16% (n = 330,000). purified human IAP, CDP-Star luminescence, 30 min; hits give high values; 1 = vehicle-only enzyme, 0 = enzyme-free background. AID 2524;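 active means activation factor of the enzyme at least 2-fold when tested at 20 µM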
mIAP inh confirm: mouse IAP inhibition confirmation | shares compounds with mIAP inh | purified mouse IAP, CDP-Star luminescence, 30 min | inhibition, % at 10 µM | actives 4.7% (n = 11,000);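 active means inhibition of at least 40% at 10 µM in either of the two replicates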;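 further: plate controls were DMSO wells with enzyme for no effect and buffer wells lacking enzyme for full effect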
The depositor's hits bear a star; i = inactive; / = no result shown. In the library only some 0.77% were active in any assay of this set; here they are far more common.

SMILES	bIAP activator	mIAP act	mIAP inh	bIAP inh	hIAP inh	hIAP act	mIAP inh confirm
Cc1cccc(NC(=O)NC(C)CCc2ccccc2)c1 (configuration not stated)	1.1	2.8*	-180	-13	-4	1	-183
CC(O)c1cccc(NC(=O)CCC(=O)O)c1 (configuration not stated)	0.9	1.1	-9	10	16	0.84	/
COc1cccc(-c2cc(C(=O)N3CCc4ccccc4C3)[nH]n2)c1	/	1.1	-14	/	1	0.99	/
C#CCOCCOCCOCCNc1nc(N2CCN(C(=O)CCCCCCCCCCNC(=O)Cn3cc(C[C@@H](C)O)nn3)CC2)nc(N2CCN(C(=O)CCCCCCCCCCNC(=O)[C@H](CCCCN)n3cc(C[C@@H](C)CC)nn3)CC2)n1	/	2.7*	-173	/	-9	1.1	-176
Cc1cc(/C=C2\SC(=S)NC2=O)c(C)[nH]1	0.9	0.3	70*	6	26	0.73	87*
N#CC(C#N)=C(N)/C(C#N)=C/c1cc(O)c(O)c(O)c1	/	0.29	70*	/	3	0.97	66*
Cc1c(CN2CCC(CO)(CCOc3ccccc3)CC2)[nH]c2c(Cl)cccc12	1.1	0.96	4	-7	4	0.96	/
CC1O[C@@H](OCC2O[C@@H](Oc3cc(O)c4c(c3)OC(c3ccc(O)cc3)CC4=O)[C@H](O)[C@@H](O)[C@@H]2O)[C@H](O)[C@H](O)[C@H]1O (some centres not stated)	/	1	0	/	3	0.97	/
N=C1/C(=C\c2ccc(SCc3ccco3)o2)C(=O)N=C2SC=NN12	0.9	0.31	69*	6	-2	1	76*
O=C(O)C1Nc2c(O)cccc2C2C=CCC12 (configuration not stated)	0.8	0.26	74*	24	-69	1.7	86*
Cc1nnc(NC(=O)c2ccc(S(=O)(=O)N3CCOCC3)cc2)s1	/	1.1	-9	/	-3	1	/
CCCSc1nnc(NC(=O)CSc2sc3c(O)cc(=O)[nH]c3c2C#N)s1	/	0.67	33	/	4	0.96	/
CC(NC(=O)C1CC1)C(c1cccs1)N1CCN(c2ccccc2)CC1 (configuration not stated)	0.9	1.1	-8	9	7	0.93	/
Cc1ccc(CNC(=O)C(C)OC(=O)c2cccs2)cc1 (configuration not stated)	1	0.99	0	4	14	0.86	/
CCOC(=O)c1ccc(NC(=O)NCCc2ccccc2OC)cc1	1.1	2.8*	-182	-12	-25	1.2	-101
COc1ccc(S(=O)(=O)N(C)C[C@H]2Oc3ccc(NC(=O)Nc4ccccc4)cc3C(=O)N([C@H](C)CO)C[C@@H]2C)cc1	/	3.1*	-208	/	2	0.98	-115
Cc1ccccc1C(=O)N1CCC(C(=O)Nc2cccc(F)c2)CC1	1.1	1.1	-9	-12	-16	1.2	/
O=C(NN1C(=O)/C(=C/C=C/c2ccco2)SC1=S)c1ccncc1	/	0.23	77*	/	6	0.94	77*
NC(=O)NC[C@@H]1CC[C@@H](Cc2ccc(-c3ccccc3)cc2)O1	/	1	-4	/	/	/	/
COc1ccc(NC(=O)CCCOc2ccc(Cl)c(C)c2)cc1S(=O)(=O)N1CCOCC1	/	1.3	-26	/	-8	1.1	/
N#Cc1c2c(c(NCc3ccco3)n3c1nc1ccccc13)CCC2	0.9	0.49	50*	12	-11	1.1	57*
Cc1nonc1C(=O)N/N=C/c1ccc(O)c(O)c1	1	0.58	42*	2	10	0.9	41*
O=C(NN=Cc1ccc(O)cc1)c1ccccc1NS(=O)(=O)c1cccs1	/	1	-3	/	-8	1.1	/
Oc1ccc(-c2csc(-c3ccccc3)n2)cc1O	0.9	0.84	16	8	10	0.9	/
COC(=O)c1ccc(NS(=O)(=O)c2ccc3[nH]c(=O)oc3c2)cc1	/	0.3	70*	/	-11	1.1	74*
COc1ccc(C(=O)OCC(=O)Nc2ncc([N+](=O)[O-])s2)cc1OC	/	0.37	63*	/	12	0.88	76*
COc1cc(C2c3c(-c4ccccc4O)n[nH]c3C(=O)N2Cc2ccco2)cc(OC)c1OC (configuration not stated)	/	0.94	6	/	-92	1.9	/
c1ccc(-c2ccc(C3=Nn4c(Cn5nnc6ccccc65)nnc4SC3)cc2)cc1	1	0.89	12	3	13	0.87	/
